Data from ChEMBL document CHEMBL5653631, “A Potent and Selective ULK1 Inhibitor Suppresses Autophagy and Sensitizes Cancer Cells to Nutrient Stress” (iScience, 2018).
One block for each molecule: values may come before it.

Experiments:
[1] = target: T1, Protein kinase C epsilon type (Homo sapiens) (UniProt Q02156); assay: Inhibition of human recombinant PKCe at 500 nM in presence of ATP by radiometric assay relative to control
T1 sequence (whole entry): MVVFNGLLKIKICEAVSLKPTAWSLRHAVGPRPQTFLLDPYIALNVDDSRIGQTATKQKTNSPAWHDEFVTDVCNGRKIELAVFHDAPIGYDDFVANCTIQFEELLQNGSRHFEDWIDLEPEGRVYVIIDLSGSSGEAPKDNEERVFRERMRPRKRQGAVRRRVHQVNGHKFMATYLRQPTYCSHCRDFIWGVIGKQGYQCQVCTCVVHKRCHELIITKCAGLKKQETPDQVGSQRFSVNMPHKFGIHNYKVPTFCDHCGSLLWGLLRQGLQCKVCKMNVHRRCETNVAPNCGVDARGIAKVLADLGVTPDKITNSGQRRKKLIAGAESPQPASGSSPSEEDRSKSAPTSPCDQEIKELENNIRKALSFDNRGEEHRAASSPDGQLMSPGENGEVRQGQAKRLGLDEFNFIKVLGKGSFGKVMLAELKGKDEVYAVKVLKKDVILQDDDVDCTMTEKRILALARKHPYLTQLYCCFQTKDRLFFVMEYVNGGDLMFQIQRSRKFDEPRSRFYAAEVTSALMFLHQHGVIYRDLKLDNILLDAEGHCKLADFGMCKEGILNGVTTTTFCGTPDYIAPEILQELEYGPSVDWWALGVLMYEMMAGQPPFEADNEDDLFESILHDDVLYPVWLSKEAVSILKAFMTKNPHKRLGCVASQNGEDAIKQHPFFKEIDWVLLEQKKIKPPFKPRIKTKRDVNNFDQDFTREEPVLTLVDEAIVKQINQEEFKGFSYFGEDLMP

[2] = target: Mitogen-activated protein kinase kinase kinase 20 (Homo sapiens) (UniProt Q9NYL2); assay: Inhibition of human recombinant ZAK at 500 nM in presence of ATP by radiometric assay relative to control
[3] = target: Casein kinase II subunit alpha (Homo sapiens) (UniProt P68400); assay: Inhibition of human recombinant CK2a1 at 500 nM related to control ULK1
[4] = target: T2, Discoidin domain-containing receptor 2 (Homo sapiens) (UniProt Q16832); assay: Inhibition of human recombinant DDR2 at 15 nM related to control ULK1
T2 sequence (whole entry): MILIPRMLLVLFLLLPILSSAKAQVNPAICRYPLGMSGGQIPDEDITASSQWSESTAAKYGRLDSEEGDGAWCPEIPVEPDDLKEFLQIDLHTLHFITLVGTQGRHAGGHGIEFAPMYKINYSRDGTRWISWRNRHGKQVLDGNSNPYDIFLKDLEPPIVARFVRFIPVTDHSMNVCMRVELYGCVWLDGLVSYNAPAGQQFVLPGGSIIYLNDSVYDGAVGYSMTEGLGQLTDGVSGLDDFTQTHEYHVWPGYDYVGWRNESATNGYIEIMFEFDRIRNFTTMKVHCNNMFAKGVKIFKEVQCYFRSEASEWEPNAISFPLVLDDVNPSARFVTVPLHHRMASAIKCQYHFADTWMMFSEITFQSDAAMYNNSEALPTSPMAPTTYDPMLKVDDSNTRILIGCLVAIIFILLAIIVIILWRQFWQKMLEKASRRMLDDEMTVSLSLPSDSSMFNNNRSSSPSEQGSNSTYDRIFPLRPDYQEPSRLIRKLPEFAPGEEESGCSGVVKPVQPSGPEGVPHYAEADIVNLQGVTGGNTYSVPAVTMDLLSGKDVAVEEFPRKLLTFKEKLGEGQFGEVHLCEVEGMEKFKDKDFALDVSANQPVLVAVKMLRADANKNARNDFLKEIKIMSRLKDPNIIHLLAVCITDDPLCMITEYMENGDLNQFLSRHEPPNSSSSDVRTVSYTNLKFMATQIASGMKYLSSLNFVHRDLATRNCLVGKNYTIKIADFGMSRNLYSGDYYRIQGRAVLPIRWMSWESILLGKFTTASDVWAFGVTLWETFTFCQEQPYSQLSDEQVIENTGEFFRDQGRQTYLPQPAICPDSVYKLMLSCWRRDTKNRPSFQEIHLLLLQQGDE

[5] = target: Ribosomal protein S6 kinase alpha-4 (Homo sapiens) (UniProt O75676); assay: Inhibition of human recombinant MSK2 at 15 nM related to control ULK1
[6] = target: T3, Dual specificity protein kinase TTK (Homo sapiens) (UniProt P33981); assay: Inhibition of human recombinant TTK at 40 nM in presence of ATP by radiometric assay relative to control
T3 sequence (whole entry): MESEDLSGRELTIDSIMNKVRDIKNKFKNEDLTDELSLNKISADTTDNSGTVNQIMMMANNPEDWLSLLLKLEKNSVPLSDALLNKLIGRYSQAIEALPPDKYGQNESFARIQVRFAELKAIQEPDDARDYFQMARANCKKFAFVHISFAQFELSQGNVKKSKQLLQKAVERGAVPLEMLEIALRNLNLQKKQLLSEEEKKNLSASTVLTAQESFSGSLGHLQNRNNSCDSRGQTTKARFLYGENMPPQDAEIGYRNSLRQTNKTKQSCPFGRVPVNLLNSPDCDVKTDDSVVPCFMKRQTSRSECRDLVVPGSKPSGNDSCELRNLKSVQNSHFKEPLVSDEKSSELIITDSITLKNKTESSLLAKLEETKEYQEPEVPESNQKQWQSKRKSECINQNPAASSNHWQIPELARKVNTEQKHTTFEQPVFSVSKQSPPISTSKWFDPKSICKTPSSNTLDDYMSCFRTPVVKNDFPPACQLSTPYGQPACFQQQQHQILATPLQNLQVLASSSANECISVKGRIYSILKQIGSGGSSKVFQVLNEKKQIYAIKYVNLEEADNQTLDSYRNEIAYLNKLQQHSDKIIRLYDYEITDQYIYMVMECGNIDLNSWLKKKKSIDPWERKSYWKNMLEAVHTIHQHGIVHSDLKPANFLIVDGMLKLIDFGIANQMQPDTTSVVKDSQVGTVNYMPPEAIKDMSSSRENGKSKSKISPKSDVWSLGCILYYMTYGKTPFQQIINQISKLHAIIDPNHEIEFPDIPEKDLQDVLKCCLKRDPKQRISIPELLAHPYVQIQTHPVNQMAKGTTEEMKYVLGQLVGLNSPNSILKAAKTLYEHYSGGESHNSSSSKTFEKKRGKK

[7] = target: Serine/threonine-protein kinase Nek7 (Homo sapiens) (UniProt Q8TDX7); assay: Inhibition of human recombinant NEK7 at 40 nM related to control ULK1
[8] = target: 5'-AMP-activated protein kinase catalytic subunit alpha-2 (Homo sapiens) (UniProt P54646); assay: Inhibition of human recombinant AMPKa2 at 40 nM related to control ULK1
Summary of the method: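 Radiometric activity assays in a panel of 327 human recombinant kinases, each run in duplicate at one inhibitor concentration. Activity remaining is expressed as percent of vehicle control, and percent inhibition is calculated as 100% minus percent activity remaining.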

Chain of Serine/threonine-protein kinase Nek7 (Homo sapiens) (Q8TDX7 whole entry, looked up): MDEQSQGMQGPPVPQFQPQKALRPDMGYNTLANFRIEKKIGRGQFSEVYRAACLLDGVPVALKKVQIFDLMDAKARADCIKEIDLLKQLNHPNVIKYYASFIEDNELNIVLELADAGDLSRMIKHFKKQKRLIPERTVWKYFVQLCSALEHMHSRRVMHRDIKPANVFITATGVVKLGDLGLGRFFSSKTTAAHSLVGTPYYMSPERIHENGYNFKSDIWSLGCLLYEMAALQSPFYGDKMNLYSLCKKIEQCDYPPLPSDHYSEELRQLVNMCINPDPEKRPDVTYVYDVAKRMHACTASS
Chain of 5'-AMP-activated protein kinase catalytic subunit alpha-2 (Homo sapiens) (P54646 whole entry, looked up): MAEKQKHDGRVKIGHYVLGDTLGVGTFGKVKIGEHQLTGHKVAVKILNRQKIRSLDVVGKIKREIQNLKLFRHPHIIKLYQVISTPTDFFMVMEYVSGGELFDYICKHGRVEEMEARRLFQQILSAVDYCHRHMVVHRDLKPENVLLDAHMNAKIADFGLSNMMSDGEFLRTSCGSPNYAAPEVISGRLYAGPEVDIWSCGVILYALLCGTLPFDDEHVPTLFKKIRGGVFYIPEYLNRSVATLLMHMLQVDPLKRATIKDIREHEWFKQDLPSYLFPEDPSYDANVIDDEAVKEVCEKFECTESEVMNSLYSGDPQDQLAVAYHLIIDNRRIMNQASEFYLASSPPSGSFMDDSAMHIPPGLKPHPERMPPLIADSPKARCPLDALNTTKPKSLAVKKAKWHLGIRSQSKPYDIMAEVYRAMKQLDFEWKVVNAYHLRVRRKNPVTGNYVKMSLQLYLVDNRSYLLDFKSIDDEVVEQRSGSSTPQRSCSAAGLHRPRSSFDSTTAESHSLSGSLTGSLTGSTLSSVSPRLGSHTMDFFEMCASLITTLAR
Chain of Ribosomal protein S6 kinase alpha-4 (Homo sapiens) (O75676 whole entry, looked up): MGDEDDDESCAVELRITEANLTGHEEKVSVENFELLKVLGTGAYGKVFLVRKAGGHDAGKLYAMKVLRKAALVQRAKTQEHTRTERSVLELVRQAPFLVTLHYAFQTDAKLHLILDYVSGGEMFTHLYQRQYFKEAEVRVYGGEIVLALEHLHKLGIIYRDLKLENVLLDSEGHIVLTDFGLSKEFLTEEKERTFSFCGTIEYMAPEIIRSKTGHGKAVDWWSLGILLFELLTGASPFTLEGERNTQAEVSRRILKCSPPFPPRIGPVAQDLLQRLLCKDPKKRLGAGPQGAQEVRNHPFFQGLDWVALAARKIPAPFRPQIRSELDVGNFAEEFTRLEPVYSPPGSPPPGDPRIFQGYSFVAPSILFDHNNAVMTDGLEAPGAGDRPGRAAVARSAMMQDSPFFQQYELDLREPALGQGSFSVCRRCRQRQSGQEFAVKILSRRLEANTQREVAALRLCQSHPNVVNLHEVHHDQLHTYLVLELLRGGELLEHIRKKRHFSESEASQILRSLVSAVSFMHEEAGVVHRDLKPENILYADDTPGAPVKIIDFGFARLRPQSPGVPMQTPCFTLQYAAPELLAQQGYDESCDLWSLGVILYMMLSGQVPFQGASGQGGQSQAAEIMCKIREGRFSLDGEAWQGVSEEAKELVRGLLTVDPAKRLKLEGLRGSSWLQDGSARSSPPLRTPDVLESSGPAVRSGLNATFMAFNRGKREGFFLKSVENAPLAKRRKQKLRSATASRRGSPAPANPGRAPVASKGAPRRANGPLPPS
Chain of Mitogen-activated protein kinase kinase kinase 20 (Homo sapiens) (Q9NYL2 2-800 limits assumed): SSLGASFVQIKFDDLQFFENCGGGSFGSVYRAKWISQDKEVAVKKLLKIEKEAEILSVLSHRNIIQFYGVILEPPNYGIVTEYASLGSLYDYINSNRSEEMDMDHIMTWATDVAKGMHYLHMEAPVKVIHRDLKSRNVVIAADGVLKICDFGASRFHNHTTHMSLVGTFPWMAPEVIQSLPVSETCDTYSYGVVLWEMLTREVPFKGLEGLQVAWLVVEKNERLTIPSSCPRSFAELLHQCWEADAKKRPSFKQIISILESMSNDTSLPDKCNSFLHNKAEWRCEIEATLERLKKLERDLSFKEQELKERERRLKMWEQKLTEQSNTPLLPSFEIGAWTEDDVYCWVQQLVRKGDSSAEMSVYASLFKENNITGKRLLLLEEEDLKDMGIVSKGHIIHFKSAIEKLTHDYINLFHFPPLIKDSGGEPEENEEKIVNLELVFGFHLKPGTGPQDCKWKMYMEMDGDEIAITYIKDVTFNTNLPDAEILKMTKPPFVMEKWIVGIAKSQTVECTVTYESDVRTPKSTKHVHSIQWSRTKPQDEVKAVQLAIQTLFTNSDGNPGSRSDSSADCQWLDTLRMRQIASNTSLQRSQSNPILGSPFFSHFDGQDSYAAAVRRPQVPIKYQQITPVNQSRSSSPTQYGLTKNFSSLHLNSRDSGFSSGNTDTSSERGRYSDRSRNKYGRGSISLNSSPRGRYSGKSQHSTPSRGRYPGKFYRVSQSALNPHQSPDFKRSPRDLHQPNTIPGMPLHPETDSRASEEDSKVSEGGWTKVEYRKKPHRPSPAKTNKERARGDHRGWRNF
Chain of Casein kinase II subunit alpha (Homo sapiens) (P68400 whole entry, looked up, the tested form may be a part): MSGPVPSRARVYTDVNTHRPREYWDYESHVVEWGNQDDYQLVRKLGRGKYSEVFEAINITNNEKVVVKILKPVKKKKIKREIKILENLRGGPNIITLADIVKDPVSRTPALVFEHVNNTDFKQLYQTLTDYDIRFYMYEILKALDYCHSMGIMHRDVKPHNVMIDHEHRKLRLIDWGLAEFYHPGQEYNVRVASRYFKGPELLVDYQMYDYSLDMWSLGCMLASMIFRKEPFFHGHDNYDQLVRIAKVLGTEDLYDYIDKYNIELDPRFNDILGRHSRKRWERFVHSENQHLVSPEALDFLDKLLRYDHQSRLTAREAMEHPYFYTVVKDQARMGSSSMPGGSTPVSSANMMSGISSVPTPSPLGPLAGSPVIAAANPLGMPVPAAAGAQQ

inhibition [1]: 0% | inhibition [2]: 1% | fold change (FC) [3]: 0.19
Structure (SMILES): CNC(=O)c1ccccc1Oc1nc(Nc2cc(OC)c(OC)c(OC)c2)ncc1Br

fold change (FC) [4]: 0 | fold change (FC) [5]: 0
Structure (SMILES): CC(C)[C@H](NC(=O)c1cc(-c2cnn3cc(-c4ccc(OCCN5CCCCC5)cc4)cnc23)cs1)C(F)(F)F

inhibition [6]: 33% | fold change (FC) [7]: 0 | fold change (FC) [8]: 0.1
Structure (SMILES): O=C(N[C@@H](C1CC1)C(F)(F)F)c1cc(-c2cnn3cc(-c4ccc(F)cc4)cnc23)cs1
